Article PMC7551138 (Alzheimer's & Dementia : Translational Research & Clinical …, 2020)

Tests used:
Assay type in all cases: in vivo, human
healthy elderly subjects [1] = assay: Monitoring of treatment‐emergent adverse events
Procedure, shortened: (§1)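 Randomised, double-blind, placebo-controlled trial in healthy subjects aged ≥65 (n=48; 12 active:4 placebo per cohort, placebos pooled). Intranasal test compound 5.5, 11 or 22 mg or 0.9% NaCl b.i.d. for 7 days, 6 h between doses. The 11 mg active subjects later got one open-label oral 16 mg dose of the parent drug. Safety was tracked by TEAEs, nasal examination, vital signs, ECG and safety bloods.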

healthy elderly subjects [2] = assay: Vital signs; details: for Diastolic BP supine / Pulse Rate supine / Systolic BP supine: vs placebo, mean (confidence interval)
Procedure, shortened: as §1

[3] = Plasma pharmacokinetics, non‐compartmental analysis
[4] = CSF and plasma concentrations, Gln‐1062 11 mg vs 16 mg oral galantamine
healthy elderly subjects [5] = assay: NeuroCart adaptive tracking test; details: vs placebo, mean (confidence interval)
Procedure, shortened: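 Joystick task keeping a dot inside a moving circle. Circle speed rises while the dot stays inside and falls when it escapes. The score is % time tracked over 3.5 min, including a 0.5 min run-in. Testing was repeated over time, with extra sessions in the 22 mg cohort. Analysis was mixed-model ANOVA (treatment, time, treatment×time fixed; subject random; baseline covariate), reporting LSM difference versus placebo with CI.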

healthy elderly subjects [6] = assay: NeuroCart eye movements; details: vs placebo, mean (confidence interval)
Procedure, shortened: (§2)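 NeuroCart tests were repeated over time during the 7-day b.i.d. intranasal dosing: eye movements, N-back with 3 working-memory-load conditions, pharmaco-EEG, and 100-mm VAS (Bond and Lader mood/alertness/calmness; nausea). In the 22 mg cohort, EEG at 30 min and 3 h post-dose was dropped. Analysis was mixed-model ANOVA (treatment, time, treatment×time fixed; subject random; baseline covariate), giving LSM difference versus placebo with CI.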

healthy elderly subjects [7] = assay: Visual analogue scales; details: vs placebo, mean (confidence interval)
Procedure, shortened: as §2

[8] = 5.5 mg b.i.d. intranasal, within 24 hours after first administration, dosing day 1
[9] = 22 mg b.i.d. intranasal, within 24 hours after first administration, dosing day 1
[10] = 5.5 mg b.i.d. intranasal 7 days

COc1ccc2c3c1O[C@H]1C[C@@H](OC(=O)c4ccccc4)C=C[C@@]31CCN(C)C2 [Gln‐1062]
TEAEs within 24 hours: All gastrointestinal disorders (healthy elderly subjects [1]; [8]): 1 (8.3) number of subjects (percentage
TEAEs within 24 hours: Any events (healthy elderly subjects [1]; [8]): 7 (58.3) number of subjects (percentage
TEAEs within 24 hours: Nausea (healthy elderly subjects [1]; [8]): 1 (8.3) number of subjects (percentage
TEAEs within 24 hours: Vomiting (healthy elderly subjects [1]; [8]): 1 (8.3) number of subjects (percentage
TEAEs within 24 hours: Any events (healthy elderly subjects [1]; 11 mg b.i.d. intranasal, within 24 hours after first administration, dosing day 1): 12 (100.0) number of subjects (percentage
TEAEs within 24 hours: All gastrointestinal disorders (healthy elderly subjects [1]; [9]): 6 (50.0) number of subjects (percentage
TEAEs within 24 hours: Any events (healthy elderly subjects [1]; [9]): 12 (100.0) number of subjects (percentage
TEAEs within 24 hours: Diarrhea (healthy elderly subjects [1]; [9]): 2 (16.7) number of subjects (percentage
TEAEs within 24 hours: Nausea (healthy elderly subjects [1]; [9]): 5 (41.7) number of subjects (percentage
TEAEs within 24 hours: Vomiting (healthy elderly subjects [1]; [9]): 3 (25.0) number of subjects (percentage
intensity of TEAEs (healthy elderly subjects [1]; 5.5 to 22 mg b.i.d., 7 days): mild or moderate
serious adverse events (healthy elderly subjects [1]; 5.5 to 22 mg b.i.d., 7 days): no serious adverse events
safety and tolerability (healthy elderly subjects [1]; up to 22 mg b.i.d. intranasal for 7 days): safe and well tolerated
Diastolic BP supine (healthy elderly subjects [2]; [10]): 2.5 (−0.6, 5.6) P = 0.1105 mmHg
Pulse Rate supine (healthy elderly subjects [2]; [10]): −2.5 (−6.4, 1.4) P = 0.2044 bpm
Systolic BP supine (healthy elderly subjects [2]; [10]): 5.0 (−0.3, 10.4) P = 0.0644 mmHg
Diastolic BP supine (healthy elderly subjects [2]; 11 mg b.i.d. intranasal 7 days): 0.9 (−2.2, 4.1) P = 0.5566 mmHg
Pulse Rate supine (healthy elderly subjects [2]; 11 mg b.i.d. intranasal 7 days): −1.0 (−4.9, 2.9) P = 0.6030 bpm
Systolic BP supine (healthy elderly subjects [2]; 11 mg b.i.d. intranasal 7 days): 1.2 (−4.1, 6.5) P = 0.6528 mmHg
Diastolic BP supine (healthy elderly subjects [2]; 22 mg b.i.d. intranasal 7 days): 1.2 (−1.9, 4.3) P = 0.4437 mmHg
Pulse Rate supine (healthy elderly subjects [2]; 22 mg b.i.d. intranasal 7 days): 0.5 (−3.5, 4.4) P = 0.8169 bpm
Systolic BP supine (healthy elderly subjects [2]; 22 mg b.i.d. intranasal 7 days): 1.8 (−3.6, 7.2) P = 0.5098 mmHg
effect on the pulse rate (healthy elderly subjects [2]; all dose levels): No statistically significant effect
increase in mean diastolic blood pressure (healthy elderly subjects [2]; first dosing day, 11 mg): 5.1 mm Hg
changes in blood and urinary laboratory values and ECG safety parameters (healthy elderly subjects [2]; multiple doses): did not result in clinically significant changes
increase in systolic blood pressure (healthy elderly subjects [2]; seventh day, 5.5 mg): 7.6 mm Hg
t1/2 of Gln‐1062 in plasma, mean (± SD) ([3]; 5.5 mg intranasal): 1.16 (±0.37) hour
t1/2 of Gln‐1062 in plasma, mean (± SD) ([3]; 22 mg intranasal): 2.09 (± 0.58) hour
median Tmax of Gln‐1062 in plasma ([3]; intranasal 5.5, 11 or 22 mg b.i.d., range 0.5 to 1.0 hour): 30 min
Gln‐1062 concentrations in CSF ([4]; 11 mg Gln‐1062 intranasal): below the limit of quantification
Dose‐corrected plasma and CSF concentrations of galantamine cleaved from Gln‐1062, compared with oral galantamine ([4]; 11 mg Gln‐1062 intranasal vs 16 mg oral galantamine): lower
Adaptive tracking (healthy elderly subjects [5]; [10]): 0.520 (−0.779, 1.818) P = 0.4240 %‐point
Adaptive tracking (healthy elderly subjects [5]; 11 mg b.i.d. intranasal 7 days): 0.318 (−0.992, 1.627) P = 0.6266 %‐point
Saccadic Inaccuracy (healthy elderly subjects [6]; [10]): 0.59 (−0.46, 1.64) P = 0.2627%
Saccadic Peak Velocity (healthy elderly subjects [6]; [10]): −0.06 (−21.97, 21.85) P = 0.9958 deg/s
Saccadic Reaction Time (healthy elderly subjects [6]; [10]): −0.0112 (−0.0224,−0.0001) P = 0.0481 sec
Smooth Pursuit (healthy elderly subjects [6]; [10]): −1.28 (−5.10, 2.53) P = 0.5011%
Saccadic Inaccuracy (healthy elderly subjects [6]; 11 mg b.i.d. intranasal 7 days): 0.20 (−0.89, 1.30) P = 0.7099%
Saccadic Peak Velocity (healthy elderly subjects [6]; 11 mg b.i.d. intranasal 7 days): 5.03 (−17.82, 27.87) P = 0.6588 deg/s
Saccadic Reaction Time (healthy elderly subjects [6]; 11 mg b.i.d. intranasal 7 days): −0.0018 (−0.0134, 0.0098) P = 0.7546 sec
Smooth Pursuit (healthy elderly subjects [6]; 11 mg b.i.d. intranasal 7 days): −0.10 (−4.04, 3.84) P = 0.9597%
Saccadic Inaccuracy (healthy elderly subjects [6]; 22 mg b.i.d. intranasal 7 days): 0.51 (−0.56, 1.58) P = 0.3393%
Saccadic Peak Velocity (healthy elderly subjects [6]; 22 mg b.i.d. intranasal 7 days): 8.63 (−13.65, 30.91) P = 0.4379 deg/s
Saccadic Reaction Time (healthy elderly subjects [6]; 22 mg b.i.d. intranasal 7 days): −0.0013 (−0.0126, 0.0101) P = 0.8228 sec
Smooth Pursuit (healthy elderly subjects [6]; 22 mg b.i.d. intranasal 7 days): 2.00 (−1.88, 5.88) P = 0.3039%
VAS Alertness (healthy elderly subjects [7]; [10]): −1.09 (−3.74, 1.57) P = 0.4134 mm
VAS Calmness (healthy elderly subjects [7]; [10]): 0.44 (−2.59, 3.48) P = 0.7694 mm
VAS Mood (healthy elderly subjects [7]; [10]): −0.92 (−3.98, 2.13) P = 0.5462 mm
VAS Alertness (healthy elderly subjects [7]; 11 mg b.i.d. intranasal 7 days): 0.63 (−2.15, 3.41) P = 0.6514 mm
VAS Calmness (healthy elderly subjects [7]; 11 mg b.i.d. intranasal 7 days): 0.27 (−2.86, 3.40) P = 0.8615 mm
VAS Mood (healthy elderly subjects [7]; 11 mg b.i.d. intranasal 7 days): −0.49 (−3.59, 2.62) P = 0.7530 mm
VAS Alertness (healthy elderly subjects [7]; 22 mg b.i.d. intranasal 7 days): −0.21 (−2.86, 2.44) p = 0.8735 mm
VAS Calmness (healthy elderly subjects [7]; 22 mg b.i.d. intranasal 7 days): 0.44 (−2.61, 3.49) P = 0.7734 mm
